Bioassay records from PubChem.
Yeast superoxide: caloric restriction mimetics inhibiting age-related superoxide in yeast; hit rate 0.18% among 330,000; superoxide response (% of plate mean), % at 10 µM; AID 2690; S. cerevisiae aged cells, superoxide DHE fluorescence; active compounds read low;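 active = superoxide response under a set limit, about three screen SD below normal, cut at about 65% in these data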;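 note: yeast aged for seven days with compound at 30 °C before DHE staining; 100% = average MFI of all compound-treated wells on the plate with controls excluded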
Rce1 inh: blocks yeast Ras-converting enzyme | Q03530 | yeast membranes, quenched prenylated peptide cleavage fluorescence | calls only | hit rate 0.27% among 290,000 | AID 2563;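 active = fall in fluorescence gain of 50% or more versus controls, with final raw signal at or below 3038400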;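 note: plate controls were neutral control wells for no effect and wells lacking membranes for full effect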
Target sequence (Q03530 whole entry, looked up): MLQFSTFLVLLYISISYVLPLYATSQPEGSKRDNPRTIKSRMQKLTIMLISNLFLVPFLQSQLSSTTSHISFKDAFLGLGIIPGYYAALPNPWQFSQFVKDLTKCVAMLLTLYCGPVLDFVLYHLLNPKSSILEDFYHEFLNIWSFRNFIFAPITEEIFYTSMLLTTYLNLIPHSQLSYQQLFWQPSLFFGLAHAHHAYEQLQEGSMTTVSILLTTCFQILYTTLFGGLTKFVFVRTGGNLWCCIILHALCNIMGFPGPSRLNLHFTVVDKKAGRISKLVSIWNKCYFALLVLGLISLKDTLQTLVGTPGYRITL
Rev-erbA mod: modulators of human Rev-erb alpha DNA binding; hit rate 0.79% among 370,000; Rev-erbα–FITC-DNA binding, fluorescence polarization, 90 min; activity, % at 10 µM; P20393;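 active = activity above about 14%, limit read from the data; passing the limit was not always enough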;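 note: 0% = DMSO wells with 35 nM protein and 100% = DMSO wells with 750 nM protein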
PG9 binder: small molecules binding HIV-1 gp120 antibody PG9; TR-FRET gp120-PG9 antibody binding; inhibition, % at 6.7 µM; hit rate 0.43% among 360,000; in the data active = inhibition above about 8.5%
MIN6 prolif: inducers of beta-cell replication in MIN6 cells; hit rate 0.29% among 330,000; MIN6 cells proliferation, ATPlite luminescence, 48 h; cells starved in 0.2% serum; 100% = growth in 10% serum; AID 2380; proliferation, % at 10 µM;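 active = compounds whose signal lies at least 3.5 SD above the mean of all wells on their plate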;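 note: 0% = DMSO-treated cells in low-serum medium and 100% = 10% serum control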
UCH37 inh: inhibitors of human deubiquitinating enzyme UCH37; Q9Y5K5; purified proteasome/UCH37, Ub-AMC cleavage fluorescence; inhibition, % (no concentration beside the values); hit rate 0.33% among 330,000; AID 588478;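 active = mean inhibition over replicate wells above about 20%, limit read from the data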;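 note: 0% = compound-free wells with enzyme and 100% = wells lacking proteasome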
Target sequence (Q9Y5K5 whole entry, looked up): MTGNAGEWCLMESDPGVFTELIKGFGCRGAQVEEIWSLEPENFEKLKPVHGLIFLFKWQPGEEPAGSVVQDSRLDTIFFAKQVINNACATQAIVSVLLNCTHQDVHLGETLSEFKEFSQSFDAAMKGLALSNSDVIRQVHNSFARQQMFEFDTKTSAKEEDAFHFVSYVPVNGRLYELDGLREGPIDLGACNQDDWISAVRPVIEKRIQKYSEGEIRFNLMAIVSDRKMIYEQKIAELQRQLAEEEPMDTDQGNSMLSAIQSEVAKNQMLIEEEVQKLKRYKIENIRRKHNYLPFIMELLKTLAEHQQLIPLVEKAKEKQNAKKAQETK
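System: Proteasome-associated human UCH37 deubiquitinase; Input: 0.15 nM proteasome in added enzyme buffer; Also added: Ub-AMC substrate from 1 µM stock; Incubation: 30 min compound-proteasome preincubation then 25 min substrate reaction, room temperature; Detection: fluorescence, ex 355 nm, em 460 nm; Read-out: % inhibition of Ub-AMC cleavage fluorescence; Benchmarks: no-proteasome and no-compound wells.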
NR1D1 mod conf: confirmation of modulators of human Rev-erb alpha DNA binding; shares compounds with Rev-erbA mod; Rev-erb alpha FITC-DNA binding, fluorescence polarization, 90 min; activation, % at 25 µM; hit rate 61% among 3,000;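 active = activation at or above a set limit, or at least 3 SD above the negative control mean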;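 note: 0% = 35 nM protein with DMSO and 100% = 750 nM protein high control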
RORg DNA counter: affects RORgamma DNA binding in a Rev-erb alpha counter-screen. shares compounds with Rev-erbA mod. purified RORgamma protein-FITC-DNA binding, fluorescence polarization. IC50, µM. hit rate 8% among 910. AID 1259320;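 active = Compounds whose fitted half-maximal concentration for disrupting protein-DNA binding is below 10 micromolar; the record names Rev-erb in its text, so the target is in doubt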
Active calls of the source: *; i = inactive; x = not tested or not shown; ! = not confirmed by another sample. Only some compounds are listed: those with a hit (about 1.9% of all), similar ones and a draw of the others.

SMILES | Yeast superoxide | Rce1 inh | Rev-erbA mod | PG9 binder | MIN6 prolif | UCH37 inh | NR1D1 mod conf | others
CC(C)=CC(=O)O[C@@H]1Cc2c(ccc3ccc(=O)oc23)OC1(C)C | 94 | x | 26* | 0 | 1 | -9 | 23*
COc1cccc(C=NNC(=O)Cn2nc([N+](=O)[O-])cc2C)c1 | x | x | x | x | x | 1 | x
COc1ccc2cc(C(=O)Nc3ccc(S(N)(=O)=O)cc3)sc(=O)c2c1OC | 94 | i | 26* | 1 | -3 | 0 | 37* | RORg DNA counter=>40
CSC1=C(C#N)C(c2ccccc2Cl)C2=C(N1)c1ccccc1C2=O (stereo not given) | 95 | i | 62* | 0 | -4 | 7 | 20*
CN(C)S(=O)(=O)c1ccc(C(=O)OCC(=O)c2csc(N3CCCCC3)n2)cc1 | 94 | x | 24* | -1 | 2 | 6 | 11
CCCNC(=O)c1c(NC(=O)C2COc3ccccc3O2)sc2c1CCCC2 (stereo not given) | 92 | i | 49* | 0 | 2 | 3 | 4
Oc1[nH]c2ccc(Br)cc2c1N=NC(=S)N1CCOCC1 | 103 | i | 19* | -1 | -6 | 11 | 24*
CCOC(=O)C1C(=NO)CC(C)(O)C(C(=O)OCC)C1c1ccc(N(C)C)cc1 (stereo not given) | x | x | x | x | x | -1 | x
Cc1ccccc1NN=C1CCCNC1=O | x | x | x | x | x | 9 | x
CCn1c2ccccc2n2c(=O)c(=O)n(CC(=O)Nc3ccc(C(C)C)cc3)nc12 | 80 | i | 31* | -1 | 0 | -318 | 4
COc1cc(SC)ccc1C(=O)N1CCN(Cc2ccccc2)CC1 | 94 | i | -4 | 0 | 1 | 4 | x
COc1ccc2[nH]c(C(=O)Nc3ccc(C)c(F)c3)cc2c1 | 92 | i | 49* | 0 | -2 | -10 | 44* | RORg DNA counter=1.5*
COc1ccc(-c2ccc(-c3noc(-c4cccs4)n3)c(OC)n2)cc1 | 103 | i | -1 | 1 | -4 | -65 | x
Cc1cc2n(n1)C(c1ccc3c(c1)OCO3)Nc1c(C)cccc1-2 (stereo not given) | 126 | i | 10 | 0 | -2 | -33 | x
Cc1cc([N+](=O)[O-])c2[nH]c(C(=O)NN=Cc3ccccc3C(=O)O)c(-c3ccccc3)c2c1 | x | x | x | x | x | 12 | x
CC(=O)Nc1ccc(Nc2cc(C)nc3c(-c4ccc(Cl)cc4)c(C)nn23)cc1 | 106 | i | 19* | 0 | -4 | -123 | 7
COc1cc(C(=O)Nc2ccc(Oc3ncnc4sc(-c5ccccc5)cc34)cc2)cc(OC)c1OC | 111 | i | 30* | 7 | 0 | -4 | -9
Cc1c(C(=O)N2CCN(c3ccc(F)cc3)CC2)sc2ncnc(N3CCN(c4ccccn4)CC3)c12 | 103 | i | 3 | 0 | -4 | 1 | x
O=C(NN=Cc1cccc(OCc2ccccc2)c1)c1cccs1 | x | x | x | x | x | 3 | x
COc1cccc(NC(=O)Cn2nnc(C(=O)NCCc3ccccc3)c2N)c1 | 120 | i | 20* | -3 | -3 | 2 | 5
O=C(c1ccncc1)N(Cc1ccco1)Cc1cc2ccccc2[nH]c1=O | 106 | i | 4 | -2 | 2 | -8 | x
Cc1cccc(N2CCN(S(=O)(=O)c3ccc4c(c3)n(C)c(=O)c(=O)n4C)CC2C)c1 (stereo not given) | 90 | i | -8 | 0 | -4 | -8 | x
CSc1ccccc1-c1nnc(-c2ccc(Cl)c(Cl)c2)o1 | 94 | i | 47* | 0 | -1 | -5 | 51* | RORg DNA counter=>40
CCn1c(C)c(C2=CCN(S(=O)(=O)c3ccccc3)CC2)c2ccccc21 | 96 | i | 28* | 1 | 0 | 2 | 26*
CN(C[C@H](Cc1ccccc1)N(C[C@H](c1ccccc1)N(CCc1ccccc1)N=O)N=O)N=O | 102 | i | 0 | -1 | -7 | 4 | x
SMILES | Yeast superoxide | Rce1 inh | Rev-erbA mod | PG9 binder | MIN6 prolif | UCH37 inh | NR1D1 mod conf | others
COc1ccc(C=NNC(=O)c2c(C)nc3ccc(Br)cn23)cc1OC | x | x | x | x | x | -18 | x
O=C(c1cc(-c2ccccc2Cl)nc2ccc(Br)cc12)N1CCN(c2ccccn2)CC1 | 105 | i | 19* | 4 | -7 | -1 | 9
O=C(Nc1ccc(C(F)(F)F)cc1)c1cc(-c2cccnc2)nc2ccc(Br)cc12 | 92 | i | 34* | 0 | -6 | 0 | 22*
O=C(O)c1ccc(-c2ccc(/C=N/Nc3ccc([N+](=O)[O-])cc3)o2)cc1 | 88 | i | 21* | -1 | -2 | x | 18*
CC(=NNC(=O)C(O)c1ccccc1)c1ccc(C)s1 (stereo not given) | x | x | x | x | x | 9 | x
COc1ccc(-c2ccc(C(c3c(C)[nH][nH]c3=O)c3c(C)[nH][nH]c3=O)o2)c([N+](=O)[O-])c1 | x | x | -3 | -2 | -4 | 8 | x
O=C(NCc1ccc2c(c1)OCO2)C1CCC(CNS(=O)(=O)c2cccc3nsnc23)CC1 (stereo not given) | 100 | i | 34* | 1 | 5 | 6 | 28* | RORg DNA counter=>40
COc1ccc(C2CC(=NO)C(C)(C)O2)cc1 (stereo not given) | x | x | x | x | x | 2 | x
COc1ccc(C2=NN(C(=O)COc3ncnc4ccccc34)C(c3ccco3)C2)cc1 (stereo not given) | 103 | i | 31* | -1 | 3 | 1 | 6
Cc1cc(C)nc(N=C(N)Nc2ccc(-c3ccccc3)cc2)n1 | x | x | x | x | x | 3 | x
O=c1oc2c3c4c(cc2c(C(F)(F)F)c1CCN1CCOCC1)CCCN4CCC3 | 94 | i | 52* | -2 | -4 | -2 | 63* | RORg DNA counter=>40
O=C(NCCc1ccccc1)c1ccccc1NS(=O)(=O)N1CCCC1 | 96 | i | -3 | -3 | 0 | -20 | x
O=C(NCCc1ccccc1)c1ccc2c(c1)S(=O)(=O)c1cc(Cl)ccc1C2=O | 96 | x | 68* | -3 | -6 | -2 | 63* | RORg DNA counter=>40
CN1CCN(N=Cc2ccc(C#N)cc2)CC1 | x | x | x | x | x | 5 | x
CC(=O)NC(c1ccc(F)c(F)c1)c1nc(-c2ccc(C)c(C)c2)cs1 (stereo not given) | x | x | 1 | -2 | x | x | x
CCn1c(C=Nc2nc3ccccc3n2C)nc2ccccc21 | x | x | x | x | x | -1 | x
O=C(c1ccccc1)c1nn(-c2ccc(Cl)cc2)cc1C(=O)c1cc2ccccc2oc1=O | 121 | i | 34* | -1 | -6 | x | -8
CCC(C)Sc1ccc(-c2nc3cc(C)ccn3c2NC2CCCCC2)cc1 (stereo not given) | 98 | x | 20*! | 6 | -6 | -208 | 19*
O=C(O)c1cc(NN=Cc2ccc(N3CCOCC3)cc2)ccc1Cl | x | x | x | x | x | 8 | x
COc1ccc(C(C)=NNS(=O)(=O)c2cc(C)ccc2C)c(OC)c1 | x | x | x | x | x | 1 | x
CN(Cc1ccccc1)C(=O)c1cnc(Cc2c[nH]c3ccccc23)c(I)c1 | x | x | 16* | 1 | x | x | 3
CC1CCCN(S(=O)(=O)c2ccc(C(=O)Nc3ccccc3-c3nc4ccccc4[nH]3)cc2)C1 (stereo not given) | 121 | i | 39* | 1 | -2 | -10 | 2
